Key:
[1] = target: T1, NAD-dependent protein deacetylase sirtuin-2 (Homo sapiens) (UniProt Q8IXJ6); assay: Inhibition of recombinant human C-terminal His-tagged SIRT2 (50 to 389 end residues) expressed in Escherichia coli at 10 uM using p53 derived (379 to 382 residues) fluorogenic peptide substrate RHKK(Ac)-AMC preincubated for 10 mins followed by substrate addition in presence of NAD+ by fluorescence assay relative to control
T1 sequence (whole entry): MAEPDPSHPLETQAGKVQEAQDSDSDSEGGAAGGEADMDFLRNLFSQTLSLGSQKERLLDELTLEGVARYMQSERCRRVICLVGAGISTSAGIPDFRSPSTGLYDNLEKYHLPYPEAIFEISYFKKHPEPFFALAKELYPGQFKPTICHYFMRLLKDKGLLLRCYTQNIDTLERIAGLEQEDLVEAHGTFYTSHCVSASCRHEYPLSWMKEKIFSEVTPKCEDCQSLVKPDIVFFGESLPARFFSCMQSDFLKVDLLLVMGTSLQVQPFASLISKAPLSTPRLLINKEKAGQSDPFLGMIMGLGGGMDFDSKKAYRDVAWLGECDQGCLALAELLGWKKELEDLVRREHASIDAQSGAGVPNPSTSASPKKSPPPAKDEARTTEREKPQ
In short: (§1)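 Two-step fluorogenic assay with p53 379–382 RHKK(Ac)-AMC. Compound (from 10 mM DMSO stock) preincubated ~10 min with human SIRT before substrate addition. Developer then releases fluorophore, read at ex 360/em 460 nm.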

[2] = target: T2, NAD-dependent protein deacetylase sirtuin-2 (Homo sapiens, UniProt Q8IXJ6); assay: Inhibition of recombinant human C-terminal His-tagged SIRT2 (50 to 389 end residues) expressed in Escherichia coli using p53 derived (379 to 382 residues) fluorogenic peptide substrate RHKK(Ac)-AMC preincubated for 10 mins followed by substrate addition in presence of NAD+ by fluorescence assay; in short: as §1
T2 sequence (Q8IXJ6 whole entry): T1 sequence (whole entry)

Compound	inhibition [1] [%]	IC50 [2] [µM]
Cc1noc(C)c1CNC1CCc2c(sc3ncn(Cc4cccc5cccnc45)c(=O)c23)C1 (configuration not stated)	80	6.94
O=c1c2c3c(sc2ncn1Cc1cccc2cccnc12)CC(NCc1cccc(Cl)c1)CC3 (configuration not stated)	88	2.84
O=c1c2c3c(sc2ncn1Cc1cccc2cccnc12)CC(NCc1ccco1)CC3 (configuration not stated)	80	4.16
COc1ccccc1CNC1CCc2c(sc3ncn(Cc4ccccc4OC)c(=O)c23)C1 (configuration not stated)	72	9.59
Cc1ccc(NC2CCc3c(sc4ncn(Cc5cccc6cccnc56)c(=O)c34)C2)cc1 (configuration not stated)	78	4.25
O=c1c2c3c(sc2ncn1Cc1cccc2cccnc12)CC(NCc1cccs1)CC3 (configuration not stated)	88	2.56
COc1ccc(CNC2CCc3c(sc4ncn(Cc5cccc6ccccc56)c(=O)c34)C2)cc1 (configuration not stated)	78	3.2
O=c1c2c3c(sc2ncn1Cc1ccc2ccccc2c1)CC(NCC1CCCO1)CC3 (configuration not stated)	71	13.1
COc1ccccc1Cn1cnc2sc3c(c2c1=O)CCC(NC1CCc2ccccc21)C3 (configuration not stated)	70	16.3
Cc1nn(C)c(C)c1CNC1CCc2c(sc3ncn(Cc4ccc5ccccc5c4)c(=O)c23)C1 (configuration not stated)	87	7.43
Cc1nn(C)c(C)c1CNC1CCc2c(sc3ncn(Cc4cccc5ccccc45)c(=O)c23)C1 (configuration not stated)	85	4.2
O=c1c2c3c(sc2ncn1Cc1ccc2ccccc2c1)CC(NCc1ccccn1)CC3 (configuration not stated)	81	8.67
O=c1c2c3c(sc2ncn1Cc1cccc2ccccc12)CC(NCCc1cccnc1)CC3 (configuration not stated)	80	9.57
COc1ccc2ccccc2c1Cn1cnc2sc3c(c2c1=O)CCC(NCC1CCOC1)C3 (configuration not stated)	85	6.03
O=c1c2c3c(sc2ncn1Cc1cccc2cccnc12)CC(NC1CCCc2ccccc21)CC3 (configuration not stated)	80	5.49
COc1ccc2ccccc2c1Cn1cnc2sc3c(c2c1=O)CCC(NCc1ccccc1)C3 (configuration not stated)	–	21.1
O=c1c2c3c(sc2ncn1Cc1cccc(-c2ccccc2)c1)CC(NCC1CCOC1)CC3 (configuration not stated)	91	2.58
O=c1c2c3c(sc2ncn1Cc1cccc2cccnc12)CC(NCCC1CCCCC1)CC3 (configuration not stated)	81	5.85
O=c1c2c3c(sc2ncn1Cc1cccc2ccccc12)CC(NCc1ccco1)CC3 (configuration not stated)	70	7.61
COc1ccc(CNC2CCc3c(sc4ncn(Cc5cccc6cccnc56)c(=O)c34)C2)cc1 (configuration not stated)	95	1.83
COc1ccc2ccccc2c1Cn1cnc2sc3c(c2c1=O)CCC(NC1CCCC1)C3 (configuration not stated)	99	1.18
COc1ccc2ccccc2c1Cn1cnc2sc3c(c2c1=O)CCC(NC1CCOCC1)C3 (configuration not stated)	96	1.11
COc1ccc2ccccc2c1Cn1cnc2sc(CCNC3CCOCC3)c(C)c2c1=O	68	8.15
O=c1c2c3c(sc2ncn1Cc1ccc2ccccc2c1)CC(NCCc1cccnc1)CC3 (configuration not stated)	77	8.68
O=c1c2c3c(sc2ncn1Cc1cccc2cccnc12)CC(NCc1ccc(Cl)cc1)CC3 (configuration not stated)	94	1.27

Compound	inhibition [1] [%]	IC50 [2] [µM]
COc1ccc2ccccc2c1Cn1cnc2sc3c(c2c1=O)CCC(NCCc1ccncc1)C3 (configuration not stated)	95	2.75
O=c1c2c3c(sc2ncn1Cc1cccc2ccccc12)CC(NCc1cncnc1)CC3 (configuration not stated)	86	6.45
COc1ccc(CNC2CCc3c(sc4ncn(Cc5cccc6ccccc56)c(=O)c34)C2)cn1 (configuration not stated)	75	7.59
COc1ccc2ccccc2c1Cn1cnc2sc3c(c2c1=O)CCC(NCc1ccco1)C3 (configuration not stated)	78	5.24
COc1ccc2ccccc2c1Cn1cnc2sc3c(c2c1=O)CCC(NCC1CCCCC1)C3 (configuration not stated)	97	1.65
O=c1c2c3c(sc2ncn1Cc1cccc2ccccc12)CC(NCc1cccnc1)CC3 (configuration not stated)	89	2.99
O=c1c2c3c(sc2ncn1Cc1ccc2ccccc2c1)CC(NCc1ccco1)CC3 (configuration not stated)	72	11.7
O=c1c2c3c(sc2ncn1Cc1cccc2cccnc12)CC(NCc1ccccn1)CC3 (configuration not stated)	87	2.61
O=c1c2c3c(sc2ncn1Cc1cccc2ccccc12)CC(NCc1ccncc1)CC3 (configuration not stated)	92	3.58
COc1ccc(CNC2CCc3c(sc4ncn(Cc5c(OC)ccc6ccccc56)c(=O)c34)C2)cn1 (configuration not stated)	83	1.9
O=c1c2c3c(sc2ncn1Cc1ccc2ccccc2c1)CC(NCCc1ccncc1)CC3 (configuration not stated)	72	9.6
O=c1c2c3c(sc2ncn1Cc1cccc2cccnc12)CC(NCc1ccccc1Cl)CC3 (configuration not stated)	85	3.8
COc1ccccc1Cn1cnc2sc3c(c2c1=O)CCC(NCC1CCCCC1)C3 (configuration not stated)	79	9.18
COc1ccc2ccccc2c1Cn1cnc2sc3c(c2c1=O)CCC(NCc1c(C)noc1C)C3 (configuration not stated)	87	4
COc1ccc(CNC2CCc3c(sc4ncn(Cc5cccc6cccnc56)c(=O)c34)C2)cn1 (configuration not stated)	90	2.65
COc1ccc2ccccc2c1Cn1cnc2sc(CCNCc3cccnc3)c(C)c2c1=O	93	2.15
COc1ccc2ccccc2c1Cn1cnc2sc3c(c2c1=O)CCC(NCc1cccs1)C3 (configuration not stated)	69	6.03
COc1ccc(CNC2CCc3c(sc4ncn(Cc5ccc6ccccc6c5)c(=O)c34)C2)cc1 (configuration not stated)	86	3.82
Cc1noc(C)c1CNC1CCc2c(sc3ncn(Cc4cccc5ccccc45)c(=O)c23)C1 (configuration not stated)	85	1.85
COc1ccc(CNCCc2sc3ncn(Cc4c(OC)ccc5ccccc45)c(=O)c3c2C)cc1	89	3.36
O=c1c2c3c(sc2ncn1Cc1cccc2ccccc12)CC(NCCc1ccncc1)CC3 (configuration not stated)	75	5.79
O=c1c2c3c(sc2ncn1Cc1ccc2ccccc2c1)CC(NCc1ccccc1)CC3 (configuration not stated)	71	5.45
COc1cccc(CNC2CCc3c(sc4ncn(Cc5ccccc5OC)c(=O)c34)C2)c1 (configuration not stated)	69	13.4
O=c1c2c3c(sc2ncn1Cc1cccc(-c2ccccc2)c1)CC(Nc1ccc(F)cc1)CC3 (configuration not stated)	52	–
COc1ccccc1NC1CCc2c(sc3ncn(Cc4c(OC)ccc5ccccc45)c(=O)c23)C1 (configuration not stated)	29	–

Compound	inhibition [1] [%]	IC50 [2] [µM]
O=c1c2c3c(sc2ncn1Cc1ccc2ccccc2c1)CC(NC1CCOCC1)CC3 (configuration not stated)	52	–
O=c1c2c3c(sc2ncn1Cc1cccc(-c2ccccc2)c1)CC(NC1CCCc2ccccc21)CC3 (configuration not stated)	22	–
Cc1ccc(NC2CCc3c(sc4ncn(Cc5cccc(-c6ccccc6)c5)c(=O)c34)C2)cc1 (configuration not stated)	27	–
COc1ccc(Cn2cnc3sc4c(c3c2=O)CCC(Nc2ccc(C)cc2)C4)c2ccccc12 (configuration not stated)	35	–
COc1ccc2ccccc2c1Cn1cnc2sc3c(c2c1=O)CCC(NCCNC(C)=O)C3 (configuration not stated)	44	–
COc1cccc(CNC2CCc3c(sc4ncn(Cc5c(OC)ccc6ccccc56)c(=O)c34)C2)c1 (configuration not stated)	–	1.9
O=c1c2c3c(sc2ncn1Cc1ccccc1)CC(NCc1ccccc1)CC3 (configuration not stated)	57	–
COc1ccc2ccccc2c1Cn1cnc2sc3c(c2c1=O)CCC(NCc1ccccc1F)C3 (configuration not stated)	64	–
O=c1c2c3c(sc2ncn1Cc1ccc2ccccc2c1)CC(NC1CCCC1)CC3 (configuration not stated)	63	–
COCCNC1CCc2c(sc3ncn(Cc4ccc5ccccc5c4)c(=O)c23)C1 (configuration not stated)	45	–
O=c1c2c3c(sc2ncn1Cc1cccc2ccccc12)CC(NCC1CCOC1)CC3 (configuration not stated)	72	–
Cc1cccc(NC2CCc3c(sc4ncn(Cc5cccc6cccnc56)c(=O)c34)C2)c1 (configuration not stated)	62	–
Cc1ccc(NC2CCc3c(sc4ncn(Cc5cccc6ccccc56)c(=O)c34)C2)cc1 (configuration not stated)	50	–
O=c1c2c3c(sc2ncn1Cc1ccccc1)CC(NCc1ccncc1)CC3 (configuration not stated)	33	–
COc1ccccc1Cn1cnc2sc3c(c2c1=O)CCC(NCc1c(C)nn(C)c1C)C3 (configuration not stated)	37	–
COc1ccc2ccccc2c1Cn1cnc2sc3c(c2c1=O)CCC(NCc1ccc(C#N)cc1)C3 (configuration not stated)	75	–
O=c1c2c3c(sc2ncn1Cc1cccc2ccccc12)CC(NCCN1CCCC1)CC3 (configuration not stated)	56	–
O=c1c2c3c(sc2ncn1Cc1cccc2cccnc12)CC(NCCN1CCOCC1)CC3 (configuration not stated)	53	–
COc1cccc(CNC2CCc3c(sc4ncn(Cc5ccc6ccccc6c5)c(=O)c34)C2)c1 (configuration not stated)	51	–
COc1ccc(CNC2CCc3c(sc4ncn(Cc5ccccc5)c(=O)c34)C2)cn1 (configuration not stated)	48	–
O=c1c2c3c(sc2ncn1Cc1ccc2ccccc2c1)CC(NCC1CCOC1)CC3 (configuration not stated)	58	–
O=c1c2c3c(sc2ncn1Cc1ccccc1)CC(NCc1cccnc1)CC3 (configuration not stated)	42	–
COc1ccccc1CCNC1CCc2c(sc3ncn(Cc4ccc5ccccc5c4)c(=O)c23)C1 (configuration not stated)	67	–
COc1ccc(Cn2cnc3sc4c(c3c2=O)CCC(Nc2ccc3c(c2)OCO3)C4)c2ccccc12 (configuration not stated)	38	–
O=c1c2c3c(sc2ncn1Cc1ccccc1)CC(NC1CCc2ccccc21)CC3 (configuration not stated)	59	–

Source: ChEMBL document CHEMBL4004822, “Thienopyrimidinone Based Sirtuin-2 (SIRT2)-Selective Inhibitors Bind in the Ligand Induced Selectivity Pocket” (J Med Chem, 2017)
